Here are results for five compounds from ChEMBL document CHEMBL4033795, “Design, Synthesis, and Structure-Activity Relationship Study of 2-Oxo-3,4-dihydropyrimido[4,5- d]pyrimidines as New Colony Stimulating Factor 1 Receptor (CSF1R) Kinase Inhibitors” (J Med Chem, 2018).

Data set [1] deals with Macrophage colony-stimulating factor 1 receptor (Homo sapiens, UniProt P07333). The experiment in a line: Inhibition of recombinant human His-tagged CSF1R cytoplasmic domain (538 to 910 residues) expressed in baculovirus using tyr4 peptide as substrate after 1 hr by FRET-based Z'-Lyte assay. A digest of the protocol: (§1)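 Z′-Lyte FRET assay with CSF1R or EGFR and 2 μM Tyr4 peptide substrate in 1× kinase buffer. ATP was supplied as a 100 μM solution, a stock and not the final concentration. Compounds were 3-fold serially diluted in DMSO. Reaction ran 1 h at room temperature, followed by 1 h development and a stop reagent. Phospho-peptide, no-ATP and DMSO controls were included. IC50 by curve fitting; mean of at least three independent experiments.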

Data set [2] has as its target Epidermal growth factor receptor (Homo sapiens, UniProt P00533). The experiment in a line: Inhibition of recombinant human wild type GST-tagged EGFR cytoplasmic domain (668 to 1210 residues) expressed in baculovirus using tyr4 peptide as substrate after 1 hr by FRET-based Z'-Lyte assay.
The species named for the next data set is Homo sapiens. The experiment in a line: Selectivity ratio of IC50 for recombinant human wild type GST-tagged EGFR cytoplasmic domain (668 to 1210 residues) expressed in baculovirus to IC50 for recombinant human His-tagged CSF1R cytoplasmic domain (538 to 910 residues) expressed in baculovirus. A digest of the protocol:
as §1

Data set [3] can be described thus: AUC (0 to infinity) in Sprague-Dawley rat at 5 mg/kg, iv measured up to 72 hrs by LC/MS analysis. It is filed as ADME, organism-based. More on the design: dose 5 mg/kg, time infinity, route intravenous. As to conditions: in vivo. A digest of the protocol:
(§2)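 Male Sprague-Dawley rats, 4–6 weeks old, acclimatised 1 week, were dosed iv at 5 mg/kg or by oral gavage at 25 mg/kg. Vehicle was 2% DMSO, 4% EtOH, 4% castor oil, 90% H2O. Blood was drawn by orbital sinus puncture from 2 min to 72 h into heparinized tubes. Plasma was assayed by LC/MS with propranolol as internal standard. Three animals per group.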

Data set [4] has as its system Rattus norvegicus. The data set is described as follows: Apparent clearance in Sprague-Dawley rat at 25 mg/kg administered via oral gavage measured up to 72 hrs by LC/MS analysis. It is filed as ADME, organism-based. The note with it: in vivo, iv, 5 mg/kg, in the assay text read “5 mg/kg administered intravenously” for “25 mg/kg administered via oral gavage”. A digest of the protocol:
as §2

The nature of data set [5]: Cmax in Sprague-Dawley rat at 25 mg/kg administered via oral gavage measured up to 72 hrs by LC/MS analysis. It is filed as ADME, organism-based. More on the design: dose 25 mg/kg, route oral. The note with it: in vivo. A digest of the protocol:
as §2

A short description of data set [6]: Half life in Sprague-Dawley rat at 5 mg/kg, iv measured up to 72 hrs by LC/MS analysis. Type of data set: ADME, organism-based. As to conditions: in vivo. A digest of the protocol:
as §2

Data set [7] is described as follows: Half life in Sprague-Dawley rat at 25 mg/kg administered via oral gavage measured up to 72 hrs by LC/MS analysis. It is filed as ADME, organism-based. The note with it: in vivo. A digest of the protocol: as §2
Data set [8] relates to Rattus norvegicus. The data set is described as follows: AUC (0 to infinity) in Sprague-Dawley rat at 25 mg/kg administered via oral gavage measured up to 72 hrs by LC/MS analysis. It is filed as ADME, organism-based. Set-up: dose 25 mg/kg, route oral, time infinity. The note with it: in vivo. A digest of the protocol: as §2
Data set [9] in a line: Oral bioavailability in Sprague-Dawley rat at 25 mg/kg administered via gavage measured up to 72 hrs by LC/MS analysis. It is filed as ADME, organism-based. As to conditions: in vivo. A digest of the protocol:
as §2

Structures are written as SMILES.

Epidermal growth factor receptor, sequence (P00533 whole entry, the tested form may be a part): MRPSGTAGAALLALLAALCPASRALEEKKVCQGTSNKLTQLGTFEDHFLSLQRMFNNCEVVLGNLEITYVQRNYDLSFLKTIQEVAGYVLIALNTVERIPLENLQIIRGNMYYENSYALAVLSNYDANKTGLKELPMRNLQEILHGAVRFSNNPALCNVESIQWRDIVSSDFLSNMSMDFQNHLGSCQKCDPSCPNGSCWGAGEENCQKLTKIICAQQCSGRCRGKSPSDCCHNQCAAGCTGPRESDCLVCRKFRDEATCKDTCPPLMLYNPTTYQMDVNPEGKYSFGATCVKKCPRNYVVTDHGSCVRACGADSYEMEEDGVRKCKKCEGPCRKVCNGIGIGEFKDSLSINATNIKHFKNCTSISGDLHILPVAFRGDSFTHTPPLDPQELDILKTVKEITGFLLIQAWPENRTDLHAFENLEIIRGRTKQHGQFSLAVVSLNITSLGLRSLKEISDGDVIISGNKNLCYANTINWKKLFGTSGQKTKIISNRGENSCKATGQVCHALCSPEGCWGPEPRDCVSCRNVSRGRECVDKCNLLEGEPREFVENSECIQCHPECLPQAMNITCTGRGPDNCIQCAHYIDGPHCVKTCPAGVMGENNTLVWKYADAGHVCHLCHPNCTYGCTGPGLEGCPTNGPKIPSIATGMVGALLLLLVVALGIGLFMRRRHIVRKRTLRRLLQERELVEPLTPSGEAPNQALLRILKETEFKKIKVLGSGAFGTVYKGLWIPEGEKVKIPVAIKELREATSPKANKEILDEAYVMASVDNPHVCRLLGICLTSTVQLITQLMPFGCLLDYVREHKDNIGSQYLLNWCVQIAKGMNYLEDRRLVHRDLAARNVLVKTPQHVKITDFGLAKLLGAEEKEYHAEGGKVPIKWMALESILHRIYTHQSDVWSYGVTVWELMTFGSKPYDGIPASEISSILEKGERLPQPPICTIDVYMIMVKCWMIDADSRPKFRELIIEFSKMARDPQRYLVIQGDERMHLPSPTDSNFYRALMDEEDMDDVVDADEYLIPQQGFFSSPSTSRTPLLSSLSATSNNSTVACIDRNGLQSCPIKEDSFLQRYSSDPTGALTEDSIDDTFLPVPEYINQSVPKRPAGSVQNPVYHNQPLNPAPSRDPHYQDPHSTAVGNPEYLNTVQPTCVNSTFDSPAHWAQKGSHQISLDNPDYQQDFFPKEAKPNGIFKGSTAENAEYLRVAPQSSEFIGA
Macrophage colony-stimulating factor 1 receptor, sequence (P07333 whole entry, the tested form may be a part): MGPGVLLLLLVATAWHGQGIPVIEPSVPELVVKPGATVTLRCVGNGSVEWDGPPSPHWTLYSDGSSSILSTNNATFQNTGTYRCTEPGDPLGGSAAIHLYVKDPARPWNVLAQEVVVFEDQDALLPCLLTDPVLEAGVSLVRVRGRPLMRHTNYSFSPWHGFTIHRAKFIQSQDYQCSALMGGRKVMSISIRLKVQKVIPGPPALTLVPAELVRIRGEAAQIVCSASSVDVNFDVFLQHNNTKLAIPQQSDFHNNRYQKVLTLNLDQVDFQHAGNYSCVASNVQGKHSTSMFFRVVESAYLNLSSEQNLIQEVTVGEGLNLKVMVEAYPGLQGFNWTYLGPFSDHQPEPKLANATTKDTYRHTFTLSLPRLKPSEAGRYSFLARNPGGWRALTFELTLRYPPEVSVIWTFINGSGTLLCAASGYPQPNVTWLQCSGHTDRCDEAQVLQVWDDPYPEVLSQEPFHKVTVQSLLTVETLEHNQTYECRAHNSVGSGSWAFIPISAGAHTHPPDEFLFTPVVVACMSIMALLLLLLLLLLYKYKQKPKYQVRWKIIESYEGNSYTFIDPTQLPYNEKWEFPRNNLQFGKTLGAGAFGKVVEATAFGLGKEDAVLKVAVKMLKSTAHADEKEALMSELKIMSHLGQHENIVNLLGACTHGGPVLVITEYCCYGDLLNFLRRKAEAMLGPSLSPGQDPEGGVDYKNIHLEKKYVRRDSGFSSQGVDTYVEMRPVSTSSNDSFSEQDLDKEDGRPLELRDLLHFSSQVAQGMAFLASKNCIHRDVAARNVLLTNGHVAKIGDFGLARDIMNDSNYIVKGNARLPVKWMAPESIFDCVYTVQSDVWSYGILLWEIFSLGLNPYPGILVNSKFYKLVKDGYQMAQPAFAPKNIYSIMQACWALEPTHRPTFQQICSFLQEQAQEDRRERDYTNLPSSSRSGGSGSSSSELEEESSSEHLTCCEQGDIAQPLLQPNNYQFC

In the case of `CCC(=O)N1CC[C@H](N2C(=O)N(c3cccc(OC)c3F)Cc3cnc(Nc4ccc(N5CCN(C)CC5)c(C)c4)nc32)C1`, the 50% inhibitory concentration (IC50) (as a rule, the point on the concentration scale where inhibition reaches its midpoint) in [1] turned out to be 4.5 nM; in data set [2], 421 nM. Besides, the Ratio IC50 in the data set filed under Homo sapiens is 99 to 200.
The like results for `CCC(=O)N1CC[C@H](N2C(=O)N(c3cccc(OC)c3Cl)Cc3cnc(Nc4ccc(N5CCN(C)CC5)c(C)c4)nc32)C1` were, in that order, 4.4 nM, 413 nM and 99 to 200.
The like results for `CCC(=O)N1CC[C@H](N2C(=O)N(c3cccc(OC)c3)Cc3cnc(Nc4ccc(N5CCN(C)CC5)c(C)c4)nc32)C1` were, in that order, 4.5 nM, 417 nM and 92.
Turning to `CCC(=O)N1CC[C@H](N2C(=O)N(c3cc(OC)ccc3Cl)Cc3cnc(Nc4ccc(N5CCN(C)CC5)c(C)c4)nc32)C1`, the IC50 in data set [1] is 2.1 nM. Also, the AUC(0-inf) (as a rule, the area under the concentration-time curve extrapolated to infinity) in [3] came out at 2770 ng·h/mL. The “CL(app)” value with Rattus norvegicus [4] was 30.7 mL/min/kg. Moreover, the highest level in [5] (Cmax) was 988 ng/mL. Also, the half-life – broadly, the time needed for the level to fall by half in the phase considered – in [6] is 3.48 h; in data set [7], 1.89 h. Moreover, the AUC (in general, the area under the concentration-time curve, a measure of exposure) in the data set with Rattus norvegicus [8] worked out at 5311 ng·h/mL. For the same compound, the bioavailability – broadly, dose-corrected exposure relative to a reference, in per cent – in [9] stood at 38.6%.
As for `CCC(=O)N1CC[C@H](N2C(=O)N(c3cc(OC)ccc3F)Cc3cnc(Nc4ccc(N5CCN(C)CC5)c(C)c4)nc32)C1`, the values for the IC50 in data set [1] and in data set [2] were 2 nM and 362 nM, respectively. The compound also yielded an AUC(0-inf) in [3] of 1900 ng·h/mL. Also, in the data set listed under Homo sapiens, the Ratio IC50 was 99 to 200. Further, in the data set with Rattus norvegicus [4], the “CL(app)” value is 44 mL/min/kg. The Cmax (commonly the peak of the concentration-time curve) in data set [5] amounted to 396 ng/mL. The half-life was 2.3 h in data set [6] and 1.6 h in data set [7]. The compound further displayed an AUC in the data set on Rattus norvegicus [8] of 1630 ng·h/mL. Besides, the bioavailability in data set [9] came out at 17.1%.
